Calls of active or inactive are those of the source. The calls are words filed in the database; no cut-off is given here.
How the values were obtained:
Mus musculus = experiment: Toxicity in BALB/C-nu/nu mouse xenografted with human SiHa cells assessed as decrease in body weight at 10 to 20 mg/kg, ip administered daily for 3 weeks measured everyday during compound dosing; type: organism-based; details: in vivo, 504 h
Procedure, shortened: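 SiHa cells (1×10^7 per 100 µL, serum-free DMEM) were injected subcutaneously. Grown tumors were divided into pieces and implanted into BALB/C-nu/nu mice. Caliper volume (1/2 × L × W²) and body weight were recorded daily; tumors were weighed at the end.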

[1] = Inhibition of telomerase (unknown origin) by TRAP-LIG assay; design: species or system Homo sapiens
Quadruplex DNA [2] = experiment: Stabilization of telomeric G-quadruplex DNA in human SiHa cells assessed as decrease in TRF length at 0.5 to 1 uM after 21 days by chemiluminescence detection method; type: cell-based
Procedure, shortened: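 SiHa cells were kept 21 days with 0.5 or 1 µM compound or 0.1% DMSO, with medium and compound renewed every 3 days. Genomic DNA was cut with HinfI/RsaI, run on 0.8% agarose, blotted to nylon, baked at 120 °C for 20 min, and TRF length detected by chemiluminescence.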

Quadruplex DNA [3] = experiment: Stabilization of telomeric G-quadruplex DNA in human SiHa cells assessed as increase in BG4 foci per nucleus at 2 uM after 24 hrs by DAPI staining-based immunofluorescence method relative to control; type: cell-based
Procedure, shortened: (§1)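 Cells were treated 24 h with 2 µM compound or 0.1% DMSO, then fixed (4% paraformaldehyde), permeabilized (0.5% Triton X-100) and blocked (5% goat serum). Staining used BG4 (80 ng/µL, 37 °C 3 h) with anti-FLAG, and/or γ-H2AX, TRF2 or POT1 antibodies at 4 °C overnight. Alexa 488/555 secondaries and DAPI followed. Foci or co-localized foci per nucleus were counted by confocal microscopy; mean ± SEM, two-tailed unpaired t test.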

Quadruplex DNA [4] = experiment: Stabilization of telomeric G-quadruplex DNA in human U2OS cells assessed as induction of DNA damage response by measuring gamma-H2AX foci formation per nucleus at 2 uM after 24 hrs by DAPI staining-based immunofluorescence method; type: cell-based; procedure, shortened: as §1
Quadruplex DNA [5] = experiment: Stabilization of telomeric G-quadruplex DNA in human SiHa cells assessed as reduction of POT1/TRF2 co-localized foci per nucleus at 2 uM after 24 hrs by DAPI staining-based double immunofluorescence method; type: cell-based; procedure, shortened: as §1
SiHa [6] = experiment: Induction of telomeric G-quadruplex DNA formation in human SiHa cells assessed as increase in colocalization of BG4/TRF2 foci per nucleus at 2 uM after 24 hrs by DAPI staining-based immunofluorescence method; type: cell-based; procedure, shortened: as §1
SiHa [7] = experiment: Effect on POT1 expression in human SiHa cells at 1 uM after 48 hrs by Western blot method; type: functional, cell-based
SiHa [8] = experiment: Induction of apoptosis in human SiHa cells at 2 uM after 96 hrs by annexin V-FITC/propidium iodide staining-based flow cytometric method relative to control; type: functional
Procedure, shortened: (§2)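 SiHa cells were treated with compound or DMSO for 96 h, washed, resuspended in binding buffer, and stained with Annexin V-FITC and PI for 15 min in the dark. Apoptotic percentage was measured by flow cytometry; mean ± SEM.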

Quadruplex DNA [9] = experiment: Stabilization of telomeric G-quadruplex DNA in human U2OS cells assessed as induction of DNA damage response by measuring co-localization of gamma-H2AX and TRF2 foci per nucleus at 2 uM after 24 hrs by DAPI staining-based double immunofluorescence method; type: cell-based; procedure, shortened: as §1
SiHa [10] = experiment: Antiproliferative activity against human SiHa cells after 90 hrs by RTCA method; type: functional, cell-based
Procedure, shortened: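 SiHa proliferation was followed by real-time cellular analysis during 90 h of compound treatment at several concentrations.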

Quadruplex DNA [11] = experiment: Stabilization of telomeric G-quadruplex DNA in human SiHa cells assessed as increase in phosphorylated CHK1 expression after 48 hrs by Western blot method; type: cell-based
Procedure, shortened: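 SiHa cells were treated with compound for 48 h and lysed in RIPA buffer. 20 µg protein was run on 10% SDS-PAGE and transferred to PVDF. Blots were blocked in 3% BSA, probed with primary antibodies (1:1,000, 4 °C 16 h) for p-ATR, p-CHK1 and p-P53, then secondaries (1:2,000, 2 h at room temperature).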

A549 = experiment: Antiproliferative activity against human A549 cells after 48 hrs by MTT assay; type: functional, cell-based; details: A549, 48 h
Procedure, shortened: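 Cells seeded at 5.0×10^3 per well and exposed to a range of compound concentrations for 48 h. MTT (2.5 mg/mL solution) was then added for 4 h, formazan was dissolved in DMSO, and OD was read at 570 nm. HL-60 was grown in RPMI-1640 with 10% FBS, the other lines in DMEM with 10% FBS, at 37 °C and 5% CO2. Triplicates; IC50 taken from mean OD versus concentration curves.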

SiHa [12] = experiment: Induction of apoptosis in human SiHa cells after 96 hrs by annexin V-FITC/propidium iodide staining-based flow cytometric method; type: functional, cell-based; procedure, shortened: as §2
Quadruplex DNA [13] = experiment: Stabilization of telomeric G-quadruplex DNA in human SiHa cells assessed as induction of telomere uncapping by measuring formation of anaphase bridge at 1 uM after 48 hrs by DAPI staining-based laser scanning microscopic method; type: cell-based
Procedure, shortened: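 SiHa cells were treated with 1 µM compound for 48 h, fixed in 2% formaldehyde/0.2% glutaraldehyde for 15 min, and stained with 2 µg/mL DAPI at 37 °C for 3 h. Confocal imaging followed. Anaphase-bridge frequency is the fraction of cells with bridges; at least 50 anaphase cells per experiment.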

Quadruplex DNA [14] = experiment: Stabilization of telomeric G-quadruplex DNA in human SiHa cells assessed as levels of metaphase chromosome having at least one telomere end loss at 1 uM after 48 hrs by Tamra-OO-[TTAGGG]3 PNA probe and DAPI staining-based FISH assay relative to control; type: cell-based
Procedure, shortened: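 Metaphase spreads from SiHa cells treated 48 h with 1 µM compound or 0.1% DMSO were hybridized with a telomeric PNA probe and counterstained with DAPI. The share of chromosomes with at least one telomere-free end was scored; mean ± SEM, two-tailed unpaired t test.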

Quadruplex DNA [15] = experiment: Stabilization of F21T telomeric G-quadruplex DNA (unknown origin) at 1 uM in presence of non-fluorescent duplex DNA ds26 by FRET assay; type: nucleic-acid assay
Procedure, shortened: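 Competition FRET: 0.2 µM F21T with 1 µM ligand, plus or minus unlabelled duplex ds26 at 3 µM (15-fold) or 10 µM (50-fold), in 10 mM Tris-HCl pH 7.4 with 60 mM KCl. Melting monitored at 470/530 nm over 37–99 °C.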

Quadruplex DNA [16] = experiment: Stabilization of F21T telomeric G-quadruplex DNA (unknown origin) assessed as change in melting temperature at 1 uM by FRET assay; type: nucleic-acid assay
Procedure, shortened: (§3)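 FRET melting: 0.2 µM F21T or F10T (FAM/TAMRA-labelled), with or without 1.0 µM ligand, in 10 mM Tris-HCl pH 7.4 with 60 mM KCl. Excitation 470 nm, emission 530 nm, read every 1 °C from 37–99 °C at 1 °C/min with a 30 s hold. ΔTm = Tm(DNA+ligand) − Tm(DNA).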

[17] = Stabilization of F10T hairpin duplex DNA (unknown origin) assessed as change in melting temperature at 1 uM by FRET assay; procedure, shortened: as §3

- IC50 [1]: 9.6 µM
- IC50 (A549): 9.1 µM
- Activity (Quadruplex DNA [15]): Active
- ΔTm (Quadruplex DNA [16]): 23.5 °C
- ΔTm [17]: 0.1 °C
SMILES: CN(C)CCCNc1cc2nc(/C=C3\C(=O)Nc4cc(N5CCN(C)CC5)ccc43)[nH]c(=O)c2cc1F
- Activity (Mus musculus): Non-Toxic
- Activity (Quadruplex DNA [2]): Active
- fold change (FC) (Quadruplex DNA [3]): 2
- Activity (Quadruplex DNA [4]): Active
- Activity (Quadruplex DNA [5]): Active
- Activity (SiHa [6]): Active
- Activity (SiHa [7]): inactive
- Activity (SiHa [8]): 60%
- Activity (Quadruplex DNA [9]): Active
- Activity (SiHa [10]): Dose-dependent effect
- Activity (Quadruplex DNA [11]): Dose-dependent effect
- Activity (SiHa [12]): Dose-dependent effect
- Activity (Quadruplex DNA [13]): Active
- Activity (Quadruplex DNA [14]): 31%

Source: ChEMBL document CHEMBL4177752, “Discovery of Novel Schizocommunin Derivatives as Telomeric G-Quadruplex Ligands That Trigger Telomere Dysfunction and the Deoxyribonucleic Acid (DNA) Damage Response” (J Med Chem, 2018)
